The values that follow come from paper PMC8204096 (Clinical & Translational Immunology, 2021).

Data set [1] deals with B cells in human whole blood. The experiment in a line: Anti-IgD-induced B-cell activation. The data set is classed as cell-based. To be noted: read-out: IC50, B-cell activation in whole blood, stimulated cells.
Data set [2] relates to CD19+ B cells from human PBMC. Briefly: Anti-IgD-induced B-cell activation. It is filed as cell-based. To be noted: read-out: IC50, CD69 induction on B cells. The essentials:
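PBMCs from healthy donors were isolated by density gradient. They were incubated for 30 min with titrating concentrations of test compound or DMSO, then stimulated overnight at 37°C with rabbit F(ab′)2 anti-human IgD (5 μg mL−1). After Fc block and staining for 30 min on ice, the frequency of CD69+ cells among CD19+ B cells was measured by flow cytometry.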

The test system of data set [3] is CD19+ B cells from human PBMCs. The experiment in a line: Antigen-independent B-cell activation by anti-CD3/anti-CD28-activated T cells. It is filed as cell-based. The method, boiled down:
(§1)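 Human PBMCs were pre-treated for 30 min with titrating concentrations of test compound. They were then stimulated overnight at 37°C with soluble anti-CD28 (CD28.2, 5 μg mL−1) and plate-bound anti-CD3 (HIT3a, 0.5 µg mL−1). CD69 on CD4+ and CD8+ T cells and on CD19+ B cells was measured by flow cytometry.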

Data set [4] concerns B220+ mouse splenic B cells. Briefly: Anti-IgM-induced B-cell activation. To be noted: read-out: IC50, CD69 induction on B cells. It is filed as cell-based. The essentials: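 Splenic B cells were bead-isolated from OTII mice and pre-treated with test compound for 30 min at 37°C. They were incubated on ice with biotinylated goat F(ab′)2 anti-mouse IgM (10 μg mL−1, 15 min), then OVA-conjugated anti-biotin (10 min), with compound present throughout. They were co-cultured with dye-labelled CD4+ T cells for 72 h at 37°C. The frequency of CD69+ B220+ B cells was measured by flow cytometry.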

The test system of data set [5] is NP-specific IgM antibody titres. The experiment in a line: NP-Ficoll T cell-independent. The data set is classed as in vivo. Conditions: mouse, oral BID for 10 days.
The test system of a further data set is purified human B cells. Briefly: Human B-cell proliferation. The data set is classed as cell-based. Conditions: 100 nM added at time of activation; TLR9 or anti-IgM/CD40L with IL-4 or IL-21. The method, boiled down: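 Healthy-donor B cells were enriched untouched and labelled with CFSE. Stimuli were CpG ODN 2006, or F(ab′)2 anti-IgM (1 µg mL−1), or anti-IgM/MEGACD40L (1 μg mL−1) with IL-4 or IL-21 (each 20 ng mL−1). Cells were cultured with or without 100 nm test compound in serum-free X-VIVO 10 for 3–5 days, then analysed by flow cytometry.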

In data set [6] the test system is mouse splenic B cells and OTII CD4+ T cells. Briefly: BCR-mediated antigen presentation to T cells. The data set is classed as cell-based. Conditions: read-out: IC50, BCR-mediated antigen presentation to OVA323-339-specific T cells (T-cell proliferation).
For data set [7], the system named is CD4+ and CD8+ T cells from human PBMCs. The experiment in a line: Anti-CD3/anti-CD28-mediated T-cell activation counter-screen. Conditions: anti-CD3 and anti-CD28 overnight, concentrations up to 10 μM. It is filed as cell-based. The essentials:
as §1
(Counterscreens check selectivity or assay interference.)

The test system of data set [8] is splenic germinal center B cells. Briefly: Sheep red blood cell thymus-dependent immunisation model. It is filed as in vivo. To be noted: mouse, 8 days BID, all doses tested. The method, boiled down: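 Mice were dosed orally BID at 10 mL kg−1 with test compound or vehicle from day 1 to day 9. On day 2 they received washed sheep red blood cells i.p. (2 × 10⁹ cells). Spleens were collected on day 9, 3 h after the last dose. Germinal centre B cells (CD3−CD19+B220+CD38lowGL7+CD95+) were enumerated by flow cytometry, with 8–20 mice per group.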

For data set [9], the system named is B cells in whole blood of dosed healthy individuals. The experiment in a line: Phase 1. The data set is classed as in vivo, human. The essentials:
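Heparinised whole blood from trial participants (test compound or placebo, BID) was stimulated with 0.1 μg mL−1 dextran-conjugated anti-IgD (IA6-2) for 18–24 h at 37°C/5% CO2. Samples were stained for CD19 and CD69, RBC-lysed and fixed. CD69 on CD19+, CD27− and CD27+ B cells was standardised with MESF beads. Inhibition was calculated relative to pre-dose samples.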

The target of the next data set is BTK (Mus musculus, UniProt P35991). The experiment in a line: in vivo.
For data set [10], the system named is basophils in human whole blood. The experiment in a line: FcεR-mediated basophil degranulation. The data set is classed as cell-based. To be noted: read-out: IC50, anti-IgE-mediated basophil degranulation (CD63).
For data set [11], the system named is B cells in mouse whole blood. The experiment in a line: Anti-IgD-induced B-cell activation. To be noted: read-out: IC50, CD62L downregulation on B cells. It is filed as cell-based.
The mark [12] stands for this setting: Homo sapiens, B-cell, read-out: average (± SD) CD69 inhibition at 24 h post-last dose.
[13] abbreviates: Homo sapiens, B-cell, read-out: pre-dose average CD69 inhibition in naïve B cells.

By inhibition is commonly meant the relative decrease from the control value, in per cent.

The structures appear in SMILES notation. Read-outs that look alike come from different tables or passages of the source. A value given as a limit tells only on which side of the number the result lay.

BTK, sequence (P35991 whole entry): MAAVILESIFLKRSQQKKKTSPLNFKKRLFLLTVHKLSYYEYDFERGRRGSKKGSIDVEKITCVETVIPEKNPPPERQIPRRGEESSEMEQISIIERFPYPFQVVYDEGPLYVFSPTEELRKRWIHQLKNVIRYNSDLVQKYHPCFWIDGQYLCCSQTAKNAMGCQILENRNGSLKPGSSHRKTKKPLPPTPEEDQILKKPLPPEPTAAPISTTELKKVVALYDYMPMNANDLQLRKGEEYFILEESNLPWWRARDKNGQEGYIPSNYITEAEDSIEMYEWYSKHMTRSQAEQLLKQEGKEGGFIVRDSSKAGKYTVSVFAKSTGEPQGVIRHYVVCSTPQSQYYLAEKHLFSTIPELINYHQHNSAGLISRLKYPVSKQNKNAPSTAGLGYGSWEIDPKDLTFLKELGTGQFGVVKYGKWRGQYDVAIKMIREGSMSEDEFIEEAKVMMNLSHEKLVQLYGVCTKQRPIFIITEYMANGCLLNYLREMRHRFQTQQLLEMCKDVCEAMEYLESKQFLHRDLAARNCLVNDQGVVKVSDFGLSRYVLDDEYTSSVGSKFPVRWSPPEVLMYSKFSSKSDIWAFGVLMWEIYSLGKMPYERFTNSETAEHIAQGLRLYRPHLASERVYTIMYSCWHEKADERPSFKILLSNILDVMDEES

On to `Cc1cc(-c2ccnc(Nc3cnn(C)c3)n2)ccc1CNC(=O)N1CC(OC(C)C)C1` [BIIB068], for which the IC50 in data set [1] worked out at 3500 nM.

Take `Cn1cc(Nc2nccc(-c3ccc4c(c3)CN(C3COC3)CC[C@H]4NC(=O)c3cn(C(C)(C)C)nn3)n2)cn1` [BIIB091]: the IC50 was 5.4 ± 0.5 nM in data set [2]; 16 ± 11 nM in [4]; 22 ± 8 nM in data set [6]; 3.1 nM against BTK; 106 nM in data set [10]; 40 ± 24 nM in data set [11]. For the same molecule, the “inhibition of T cell-dependent, antigen-independent B-cell activation (CD69)” value in data set [3] is “did not inhibit”. For the same molecule, in data set [5], the “ED50 for NP-specific IgM antibody titres” value was found to be 1.95 mg/kg. The “effect on B-cell proliferative responses” value with purified human B cells is listed as “potently blocked”. Also, in [7], the “inhibition of CD4+ or CD8+ T-cell activation (CD69)” value was “did not inhibit”. The “frequency of total splenic B cells” value in data set [8] is given as “unchanged”. Further, the “inhibition of CD69 upregulation in naïve B cells” value in [9] (50 mg BID, 1 and 2 h post-dosing) is “complete”. Moreover, the inhibition at 50 mg in [9] (setting [12]) was -5.8%. Moreover, the inhibition at 150 mg in data set [9] (setting [12]) was 19%; in data set [9] (setting [13]), at least 90%. The results for the inhibition at 300 mg in [9] (setting [12]) and in [9] (setting [13]) were -2.8% and at least 90%, respectively.
